Assay results published in PubChem BioAssay AID504414 (Broad Institute, 2011).
About 55 (0.02%) of roughly 330,000 compounds were called active.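 How the source made its calls: active means highest replicate inhibition of at least 40%; inactive means the rest.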 The entries come from a sample that favours actives as a whole.

biological target: Golgi-associated PDZ and coiled-coil motif-containing protein (Homo sapiens) (UniProt Q9HD26); assay: disruption of CAL PDZ-reporter peptide interaction – biochemical, fluorescence polarization, Cer-tagged CAL PDZ, HTS, primary screen (AID 504414); conditions: purified CAL PDZ, TMR-peptide fluorescence polarization, 1 h; at 20 µM; hits give high values;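 further: plate controls were DMSO neutral control wells for no effect and unlabeled competitor peptide control wells for full effect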
Procedure, shortened: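 Material: tagged CAL PDZ protein CerCALP, purified; buffer or medium: sodium phosphate/NaCl buffer pH 7.4 with TCEP, IgG, Thesit; also added: fluorescent TMR peptide probe; schedule: 1 h incubation at room temperature before polarization reading; technique: fluorescence polarization from S- and P-plane intensities, G-factor corrected; control set: unlabelled peptide and DMSO controls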

SMILES | inhibition
FC(F)(F)c1cc(C(F)(F)F)c2ccc(N3CCN(c4ccccc4)CC3)nc2n1 | -0.0994% (inactive)
C=CCN1C(=O)C(O)(CC(=O)c2ccccn2)c2ccccc21 (configuration not stated) | 0.0287% (inactive)
O=C1COc2c1ccc(O)c2O | -0.377% (inactive)
CCN(CC)c1ccc(NC(=O)CCc2nnc3ccc(N4CCCCC4)nn23)c(C)c1 | 0.659% (inactive)
CN(CCc1cn[nH]c1)C(=O)CC1C(=O)NCCN1Cc1cccc(Oc2ccccc2)c1 (configuration not stated) | 0.0148% (inactive)
C#CCN1CC(C)/C(=N/O)CC1C (configuration not stated) | -0.192% (inactive)
Cc1c(C(=O)N2CCCC2)c(S(=O)(=O)NCC(C)c2ccccc2)c(C)n1C (configuration not stated) | -2.4% (inactive)
O=C(O)CCC(=O)Nc1ccc(OCC2CCCO2)cc1 (configuration not stated) | -0.764% (inactive)
CC(NCCc1ccc(S(N)(=O)=O)cc1)C(=O)NCc1ccccc1 (configuration not stated) | -0.747% (inactive)
CC(C)(C)NC(=O)CN(C(=O)c1csnn1)c1ccccc1-c1ccccc1 | -2.13% (inactive)
COc1ccc(Cl)cc1S(=O)(=O)N1CCC(O)(c2ccc(Cl)cc2)CC1 | 0.846% (inactive)
CC(C)c1cc(N=O)cc(C(C)C)c1O | -0.56% (inactive)
CC1CCCN(C(=O)Cn2c(=O)oc3ccccc32)C1 (configuration not stated) | 0.481% (inactive)
O=C(C1CC(=O)N(C2CCCCC2)C1)N1CCN(c2ccccc2)CC1 (configuration not stated) | -3.07% (inactive)
CCc1c(Nc2ccccc2Cl)nc(N)[nH]c1=O | 0.824% (inactive)
Cc1onc(-c2c(F)cccc2Cl)c1C(=O)OCC(=O)N1C(C)CCCC1C (configuration not stated) | -0.828% (inactive)
Cc1ccoc1C(=O)Nc1cccc(Oc2ccccc2)c1 | -1.61% (inactive)
Cc1ccc(C(=O)NN(CCC#N)C2=NS(=O)(=O)c3ccccc32)cc1 | -0.552% (inactive)
CCC(C(=O)NC1CCCCC1)N(C(=O)c1snc(C(N)=O)c1N)c1ccc(OC)cc1OC (configuration not stated) | -1.96% (inactive)

SMILES | inhibition
CCOc1cc(C(=O)N(Cc2ccccc2)c2ccc(C)cc2)ccc1OCC(=O)N1CCOCC1 | -0.206% (inactive)
Cc1nc(-c2ccccc2)sc1-c1nnc(C2CC2)o1 | -0.361% (inactive)
CCCn1c(N)c(N(CCOC)C(=O)C2CCCC2)c(=O)[nH]c1=O | -0.787% (inactive)
COc1ccc2c(c1)c(=Cc1ccc(N(C)C)cc1)c1cc(-c3ccccc3)[n+](C)n12 | 32% (inactive)
O=C(Nc1ccc(F)c([N+](=O)[O-])c1)C1CCCO1 (configuration not stated) | 0.3% (inactive)
CCOc1ccc(NC(=O)CC(Cc2ccc(Cl)cc2)C(=O)O)cc1 (configuration not stated) | -0.804% (inactive)
COc1ccccc1C(=O)Nc1ccc(OCC(=O)N2CCCCC2)cc1 | -1.71% (inactive)
Cc1cccc(N2Cc3ccccc3C2=NC(=O)c2ccc(Cl)nc2)c1 | -3% (inactive)
Cc1ccccc1OCCC(=O)OCC(=O)NCCc1ccc(S(N)(=O)=O)cc1 | -0.918% (inactive)
CCOCCCN(C)C1CCN(C(=O)c2oc3ccccc3c2NC(=O)Cc2cccc([N+](=O)[O-])c2)CC1 | -0.742% (inactive)
CCCc1nc2scc(-c3ccc(C)cc3)c2c(=O)n1N | -1.81% (inactive)
CCOc1ccc2sc(NS(=O)(=O)c3ccc(N)cc3)nc2c1 | -2.52% (inactive)
COC(=O)c1sc(C(F)(F)F)c(-c2ccccc2)c1S(=O)(=O)N(C)C | -1.85% (inactive)
CCn1c(SCCC(C)C)nnc1-c1c[nH]c2ccccc12 | 0.439% (inactive)
CCN(CC)c1ccc(C(=O)c2cnc(/N=C/N(C)C)s2)cc1 | -0.472% (inactive)
COc1ccc(Cn2c(-c3ccc(Cl)cc3)c[n+]3ccccc23)cc1 | -2.82% (inactive)
CSc1ccc(Cl)c(C(=O)OCC(=O)N2CC(C)OC(C)C2)c1 (configuration not stated) | 1.25% (inactive)
CCCCn1c(N)c(N(CCOC)C(=O)c2oc3ccc(OC)cc3c2C)c(=O)[nH]c1=O | -1.98% (inactive)
C=CC(COCc1ccccc1)N(Cc1ccccc1)S(=O)(=O)c1ccccc1Br (configuration not stated) | 0.0215% (inactive)

SMILES | inhibition
Cc1ccccc1NC(=O)CCOc1ccccc1 | -0.379% (inactive)
COc1ccc(CNC(=O)CSc2n[nH]c(N)n2)cc1OC | -2.17% (inactive)
O=C(NCc1ccc2c(c1)OCO2)c1cc([N+](=O)[O-])ccc1N1CCOCC1 | -1.53% (inactive)
Clc1c(OCCCn2ccnc2)ccc2ccccc12 | -0.854% (inactive)
CCN(CC)S(=O)(=O)c1cccc(-c2n[nH]c(=S)n2/N=C/c2ccc(C(=O)OC)cc2)c1 | -1.46% (inactive)
O=C(OCC(=O)N1CCCCCC1)c1ccc(Br)c(S(=O)(=O)N2CCOCC2)c1 | 0.404% (inactive)
O=C1CS(=O)CN1c1ccc(Oc2ccccc2)cc1 (configuration not stated) | -2.68% (inactive)
CCOc1ccc(OCC(=O)OC(C)C(=O)NC2CCCCC2C)cc1 (configuration not stated) | -1.17% (inactive)
CC1CCCN(S(=O)(=O)c2ccc(-c3ccc(=O)[nH]n3)o2)C1 (configuration not stated) | -2.4% (inactive)
CCCCc1nnc(NC(=O)CSc2nc(N)cc(=O)[nH]2)s1 | 0.237% (inactive)
CC1C(=O)NC(=O)C1c1ccccc1 (configuration not stated) | -1.12% (inactive)
CCOCCCNC(=O)C(NC(=O)CNC(=O)c1ccccc1)c1ccc(OC)cc1 (configuration not stated) | -0.316% (inactive)
O=C(C1CCCO1)N1CCN(S(=O)(=O)c2ccc(Br)cc2)CC1 (configuration not stated) | -0.919% (inactive)
C=CCOC(=O)N1CCC2CC1c1cc(-c3ccc(OC)cc3)ccc12 (configuration not stated) | -0.353% (inactive)
C=C(C)CNC(=O)c1ccc(OC2CCN(C(=O)COC)CC2)cc1 | -0.166% (inactive)
Cn1c(=O)c2c(nc(N3CCOCC3)n2CCNC2=NCCC2)n(C)c1=O | 0.616% (inactive)
CCCCCCCCNS(=O)(=O)CCNC1CCCCC1 | -1.06% (inactive)
COc1cc(NC(=O)c2ccc3c(c2)OCO3)ccc1NC(=O)c1cccs1 | -2.17% (inactive)
COc1cc2c(cc1OC)C1C(=O)c3cc(OS(C)(=O)=O)c(OC)cc3C1N(C)C2=O (configuration not stated) | -0.086% (inactive)
